One series relates to RAW264.7. The series can be described thus: Inhibition of C5a-mediated PKB/Akt phosphorylation in mouse Raw264 macrophage. It is filed as functional, cell-based. The gist of the method:
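Raw-264 murine macrophages starved 3 h in serum-free medium, pretreated 30 min with inhibitor or DMSO, then stimulated 5 min with 50 nM C5a. Phospho-Ser-473 Akt measured by ELISA. Concentration-response; IC50. Mean ± standard deviation of four independent experiments done in triplicate.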

Series [1] addresses T1, Phosphatidylinositol 4,5-bisphosphate 3-kinase catalytic subunit gamma isoform (Homo sapiens, UniProt P48736). The series can be described thus: Inhibition of human PI3Kgamma.
Target sequence in this assay (P48736 whole entry, canonical isoform): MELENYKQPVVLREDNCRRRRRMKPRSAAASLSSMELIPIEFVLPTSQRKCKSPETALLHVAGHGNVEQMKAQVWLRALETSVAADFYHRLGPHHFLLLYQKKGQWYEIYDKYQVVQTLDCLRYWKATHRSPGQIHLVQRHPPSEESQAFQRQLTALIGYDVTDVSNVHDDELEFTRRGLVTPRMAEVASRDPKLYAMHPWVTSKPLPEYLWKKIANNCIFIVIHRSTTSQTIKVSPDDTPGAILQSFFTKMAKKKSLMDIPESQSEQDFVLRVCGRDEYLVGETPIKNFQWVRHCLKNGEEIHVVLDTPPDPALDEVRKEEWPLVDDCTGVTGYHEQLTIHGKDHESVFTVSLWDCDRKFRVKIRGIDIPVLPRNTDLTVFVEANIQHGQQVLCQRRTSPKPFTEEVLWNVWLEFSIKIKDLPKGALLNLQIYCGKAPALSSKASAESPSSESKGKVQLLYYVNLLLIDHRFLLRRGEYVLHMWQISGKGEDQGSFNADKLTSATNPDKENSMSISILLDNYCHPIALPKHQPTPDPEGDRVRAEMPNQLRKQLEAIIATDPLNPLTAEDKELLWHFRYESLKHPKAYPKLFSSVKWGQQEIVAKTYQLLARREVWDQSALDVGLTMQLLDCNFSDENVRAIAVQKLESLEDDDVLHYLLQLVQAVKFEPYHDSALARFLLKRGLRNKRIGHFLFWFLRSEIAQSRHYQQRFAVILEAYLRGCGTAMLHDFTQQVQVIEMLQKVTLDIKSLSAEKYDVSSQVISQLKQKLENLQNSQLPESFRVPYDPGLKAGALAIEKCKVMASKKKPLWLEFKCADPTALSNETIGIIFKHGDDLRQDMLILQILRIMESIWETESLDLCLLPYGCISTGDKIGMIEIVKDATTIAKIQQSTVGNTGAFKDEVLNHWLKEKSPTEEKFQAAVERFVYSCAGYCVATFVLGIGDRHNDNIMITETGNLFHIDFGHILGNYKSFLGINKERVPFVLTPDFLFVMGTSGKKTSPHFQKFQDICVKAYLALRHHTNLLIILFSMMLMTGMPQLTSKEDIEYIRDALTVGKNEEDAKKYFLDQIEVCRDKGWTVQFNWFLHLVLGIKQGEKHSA
Series [2] concerns the target Phosphatidylinositol 4,5-bisphosphate 3-kinase catalytic subunit alpha isoform (Homo sapiens, UniProt P42336). Put plainly: Inhibition of human PI3Kalpha.
Series [3] can be described thus: Dissociation constant, pKa of the compound. It is filed as physicochemical. The gist of the method:
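UV-metric titration under argon at 25 ± 0.5 °C. 10 mM DMSO stock diluted into 0.15 M KCl containing 60, 50, 40 or 30 wt% MeOH, with 0.25 mM KH2PO4. Brought to pH 11.0 with 0.5 M KOH, then titrated with 0.5 M HCl to pH 4, at most 0.15 pH unit per step. UV 200-500 nm recorded after each addition; Yasuda-Shedlovsky extrapolation to zero cosolvent.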

Series [4] has as its target T1, Phosphatidylinositol 4,5-bisphosphate 3-kinase catalytic subunit gamma isoform. Put plainly: Inhibition of human PI3Kgamma at 1 uM. The gist of the method: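 Primary screen of PI3Kγ lipid kinase (SPA, ATP/[γ33P]ATP with PtdIns substrate); percent inhibition at 1 µM compound.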
Target sequence in this assay (P48736 whole entry, looked up, canonical isoform): as the sequence (P48736 whole entry, canonical isoform) above
Series [5] relates to THP-1. The series can be described thus: Inhibition of MCP1-induced PKB/Akt phosphorylation in THP1 cells. It is filed as functional, cell-based. To be noted: Homo sapiens. The gist of the method:
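THP-1 monocytes starved 3 h in serum-free medium and pretreated with inhibitor or DMSO (15 min in methods; 20 min in figure legend). Stimulated with 100 nM MCP-1/CCL2 for 30 s, or with 50 ng/mL CSF-1 for 5 min. Phospho-Ser-473 and total Akt detected by Western blot and quantified.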

The target in series [6] is T2, Phosphatidylinositol 4,5-bisphosphate 3-kinase catalytic subunit delta isoform (Homo sapiens, UniProt O00329).
T2 sequence (O00329 whole entry): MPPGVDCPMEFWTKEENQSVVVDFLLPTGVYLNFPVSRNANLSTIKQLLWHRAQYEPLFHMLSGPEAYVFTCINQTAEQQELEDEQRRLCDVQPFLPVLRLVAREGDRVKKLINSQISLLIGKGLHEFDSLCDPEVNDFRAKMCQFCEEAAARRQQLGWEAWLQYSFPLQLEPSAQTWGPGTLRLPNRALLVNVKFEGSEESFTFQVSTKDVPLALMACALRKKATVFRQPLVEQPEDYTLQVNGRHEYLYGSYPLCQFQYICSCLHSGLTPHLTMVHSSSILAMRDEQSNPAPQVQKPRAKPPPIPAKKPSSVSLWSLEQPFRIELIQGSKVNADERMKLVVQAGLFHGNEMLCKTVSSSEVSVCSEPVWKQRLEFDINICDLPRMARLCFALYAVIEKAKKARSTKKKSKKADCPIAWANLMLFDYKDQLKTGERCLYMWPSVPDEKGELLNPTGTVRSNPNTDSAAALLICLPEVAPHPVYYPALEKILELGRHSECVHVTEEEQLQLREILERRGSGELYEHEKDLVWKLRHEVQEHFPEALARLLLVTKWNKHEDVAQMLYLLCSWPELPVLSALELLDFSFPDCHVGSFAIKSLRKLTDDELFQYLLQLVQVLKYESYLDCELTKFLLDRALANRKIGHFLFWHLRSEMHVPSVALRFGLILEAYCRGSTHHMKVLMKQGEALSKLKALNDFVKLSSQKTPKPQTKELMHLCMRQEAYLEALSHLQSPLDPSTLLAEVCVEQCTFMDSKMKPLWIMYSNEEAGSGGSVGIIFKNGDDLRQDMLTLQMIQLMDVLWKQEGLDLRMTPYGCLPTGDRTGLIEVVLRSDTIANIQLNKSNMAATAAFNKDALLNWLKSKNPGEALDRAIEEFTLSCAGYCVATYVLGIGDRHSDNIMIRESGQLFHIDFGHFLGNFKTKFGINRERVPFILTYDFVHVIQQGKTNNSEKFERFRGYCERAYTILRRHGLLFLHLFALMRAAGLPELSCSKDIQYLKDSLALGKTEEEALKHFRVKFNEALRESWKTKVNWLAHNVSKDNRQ
The series can be described thus: Inhibition of human PI3Kdelta.

Series [7] concerns THP-1. Put plainly: Inhibition of CSF-1-induced PKB/Akt phosphorylation in THP1 cells. To be noted: Homo sapiens.
For series [8], the system named is THP-1. Put plainly: Inhibition of MCP1-induced chemotaxis of THP1 cells. Type of series: functional, cell-based. Conditions: Homo sapiens.
A further series concerns Mast cell. Put plainly: Inhibition of SCF-induced PKB/Akt phosphorylation in mouse mast cells at 20 uM. Type of series: functional, cell-based. The gist of the method:
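Bone marrow mast cells from 4- to 8-week-old wild-type mice, derived ≥4 weeks in 20 ng/mL SCF plus 20 ng/mL IL-3 and confirmed c-kit+ by FACS. Cells at 2.5 × 10^6/mL starved 24 h without SCF/IL-3, preincubated 20 min with compound or 1% DMSO, stimulated 15 min at 37 °C with 20 ng/mL SCF. Fixed in 1.5% paraformaldehyde, permeabilized with 0.2% Triton X-100, phospho-Ser-473 Akt read by FACS.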

Series [9] concerns the target Phosphatidylinositol 4,5-bisphosphate 3-kinase catalytic subunit beta isoform (Homo sapiens, UniProt P42338). Put plainly: Inhibition of human PI3Kbeta.

The source made the active and inactive calls. No cut-off for these calls is given here. Some results are limits rather than exact numbers.

Phosphatidylinositol 4,5-bisphosphate 3-kinase catalytic subunit alpha isoform, sequence (P42336 whole entry, canonical isoform): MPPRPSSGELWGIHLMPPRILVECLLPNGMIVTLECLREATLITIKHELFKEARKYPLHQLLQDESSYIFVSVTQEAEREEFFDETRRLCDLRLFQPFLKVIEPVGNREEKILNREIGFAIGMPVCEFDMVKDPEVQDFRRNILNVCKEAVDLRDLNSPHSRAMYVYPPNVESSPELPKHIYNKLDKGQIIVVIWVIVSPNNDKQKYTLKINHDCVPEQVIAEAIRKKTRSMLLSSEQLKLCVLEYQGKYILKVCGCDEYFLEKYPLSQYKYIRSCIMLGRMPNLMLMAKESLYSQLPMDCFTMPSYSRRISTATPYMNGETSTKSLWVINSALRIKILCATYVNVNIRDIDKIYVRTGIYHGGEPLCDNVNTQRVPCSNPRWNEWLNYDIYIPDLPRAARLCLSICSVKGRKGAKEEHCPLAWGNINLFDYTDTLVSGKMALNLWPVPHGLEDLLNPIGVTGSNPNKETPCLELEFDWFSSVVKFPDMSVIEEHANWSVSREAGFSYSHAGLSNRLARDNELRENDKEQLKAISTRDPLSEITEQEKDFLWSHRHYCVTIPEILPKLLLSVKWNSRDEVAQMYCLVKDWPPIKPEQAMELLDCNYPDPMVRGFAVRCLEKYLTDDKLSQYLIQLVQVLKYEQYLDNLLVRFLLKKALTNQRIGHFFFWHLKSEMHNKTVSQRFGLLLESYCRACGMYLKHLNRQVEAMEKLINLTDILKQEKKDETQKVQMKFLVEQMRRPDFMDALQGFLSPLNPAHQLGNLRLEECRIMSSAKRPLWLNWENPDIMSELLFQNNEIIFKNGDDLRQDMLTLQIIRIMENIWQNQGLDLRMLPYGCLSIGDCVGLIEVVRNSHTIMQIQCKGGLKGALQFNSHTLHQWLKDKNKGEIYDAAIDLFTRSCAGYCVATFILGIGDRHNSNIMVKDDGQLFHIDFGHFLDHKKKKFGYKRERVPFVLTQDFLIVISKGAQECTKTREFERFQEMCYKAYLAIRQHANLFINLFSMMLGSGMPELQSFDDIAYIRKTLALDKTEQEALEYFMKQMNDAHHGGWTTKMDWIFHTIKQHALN
Phosphatidylinositol 4,5-bisphosphate 3-kinase catalytic subunit beta isoform, sequence (P42338 whole entry, canonical isoform): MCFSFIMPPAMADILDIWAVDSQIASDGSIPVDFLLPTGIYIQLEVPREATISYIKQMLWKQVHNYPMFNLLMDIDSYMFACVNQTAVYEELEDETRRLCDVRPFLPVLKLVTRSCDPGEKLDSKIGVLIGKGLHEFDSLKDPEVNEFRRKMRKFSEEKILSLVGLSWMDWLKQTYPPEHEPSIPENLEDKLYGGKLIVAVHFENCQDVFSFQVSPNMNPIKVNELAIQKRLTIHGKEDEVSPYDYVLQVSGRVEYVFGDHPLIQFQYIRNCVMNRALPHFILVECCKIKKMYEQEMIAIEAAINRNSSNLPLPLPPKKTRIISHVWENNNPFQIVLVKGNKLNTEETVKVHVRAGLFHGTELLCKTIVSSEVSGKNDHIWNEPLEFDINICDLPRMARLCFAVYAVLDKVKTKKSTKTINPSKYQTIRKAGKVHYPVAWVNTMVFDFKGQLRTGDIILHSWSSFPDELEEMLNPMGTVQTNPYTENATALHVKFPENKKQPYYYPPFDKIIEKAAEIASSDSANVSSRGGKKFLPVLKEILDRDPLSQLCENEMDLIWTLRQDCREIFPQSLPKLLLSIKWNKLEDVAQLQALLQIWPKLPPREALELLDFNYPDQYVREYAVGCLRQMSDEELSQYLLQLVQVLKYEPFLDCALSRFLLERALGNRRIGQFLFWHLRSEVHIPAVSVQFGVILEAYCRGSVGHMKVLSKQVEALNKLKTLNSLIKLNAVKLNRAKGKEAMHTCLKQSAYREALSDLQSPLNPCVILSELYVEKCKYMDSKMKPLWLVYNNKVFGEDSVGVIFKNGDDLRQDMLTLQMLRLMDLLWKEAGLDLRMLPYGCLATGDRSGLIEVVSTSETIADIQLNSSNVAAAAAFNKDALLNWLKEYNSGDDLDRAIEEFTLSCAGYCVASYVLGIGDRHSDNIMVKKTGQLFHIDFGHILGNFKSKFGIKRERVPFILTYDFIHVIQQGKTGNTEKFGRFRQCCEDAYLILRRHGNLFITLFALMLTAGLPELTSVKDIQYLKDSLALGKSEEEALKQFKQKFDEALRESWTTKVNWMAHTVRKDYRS

`O=C1NC(=O)/C(=C/c2ccc(-c3cc(OC(F)(F)F)ccc3O)o2)S1`: the IC50 with RAW264.7 was 0.88 µM; in series [1], 0.056 µM; in series [2], 0.6 µM. In series [3], this molecule returned a pKa of 8.7.
On to `O=C1NC(=O)/C(=C/c2ccc(-c3cccc4cccnc34)o2)S1`, for which, in series [4], the inhibition was 17%.
Take `O=C1NC(=O)/C(=C/c2ccc(-c3cccnc3)o2)S1`: the IC50 in series [1] came to 0.95 µM; in [2], 0.63 µM.
Consider `O=C1NC(=O)/C(=C/c2ccc(-c3cc(Cl)ccc3O)o2)S1`, for which the figures for the IC50 in series [1] and in series [2] were 0.043 µM and 0.545 µM, respectively. Besides, in [3], the pKa stood at 8.9.
As for `COC(=O)c1cccc(-c2ccc(/C=C3\SC(=O)NC3=O)o2)c1`, it took 13.5 µM to reach half-maximal inhibition in series [1] (IC50).
Consider `O=C1NC(=O)/C(=C/c2ccc(-c3ccc(F)cc3O)s2)S1`, for which, in [4], the inhibition was 4%.
`O=C1NC(=O)/C(=C/c2ccc(-c3ccoc3)o2)S1` had an IC50 in series [1] of 0.84 µM.
For the molecule `O=C1NC(=O)/C(=C/c2ccc(-c3ccc(O)cc3)o2)S1`, the values for the IC50 in series [1] and in series [2] were 0.38 µM and 3.6 µM, respectively.
With `O=C1NC(=O)/C(=C/c2ccc(-c3ccc(F)cc3F)o2)S1`, the midpoint of inhibition in [1], the IC50, lay at 3.8 µM.
As for `O=C1NC(=O)/C(=C/c2ccc(-c3cccc(C(=O)O)c3)o2)S1`, in [1], the IC50 was 4.3 µM.
The same measure, in the same setting: next, `COc1cccc(-c2ccc(/C=C3\SC(=O)NC3=O)o2)c1`: 2.6 µM.
Consider `O=C1NC(=O)/C(=C/c2ccc(-c3cc(O)ccc3O)o2)S1`, for which the figures for the IC50 in series [1] and in [2] were 0.02 µM and 0.1 µM, respectively.
The molecule `O=C1NC(=O)/C(=C/c2ccc(-c3ccccc3O)s2)S1` showed an inhibition in series [4] of 27%.
Turning to `COC(=O)c1ccccc1-c1ccc(/C=C2\SC(=O)NC2=O)o1`, the inhibition in [4] was 2%.
For the molecule `O=C1NC(=O)/C(=C/c2ccc(-c3ccccc3Cl)o2)S1`, the IC50 in series [1] was found to be 20 µM.
On to `O=C1NC(=O)/C(=C/c2ccc(-c3ccc(O)cc3F)o2)S1`, for which the 50% inhibitory concentration (IC50) is 0.26 µM in series [1] and 1 µM in [2].
In the case of `Nc1ccc([N+](=O)[O-])cc1-c1ccc(/C=C2\SC(=O)NC2=O)o1`, the inhibition in series [4] came to 18%.
`O=C(O)Cc1ccccc1-c1ccc(/C=C2\SC(=O)NC2=O)o1`: the inhibition in series [4] amounted to 12%.
Take `O=C1NC(=O)/C(=C/c2ccc(-c3ccc4c(c3)OCO4)o2)S1`: the concentration for half-maximal inhibition (IC50) in [1] and in series [2] was 20 µM each time.
Regarding `O=C1NC(=O)/C(=C/c2ccc(-c3ccccn3)o2)S1`, the 50% inhibitory concentration (IC50) was 3.65 µM in the series with RAW264.7, 0.11 µM in series [1] and 0.185 µM in series [2].
`COc1cc(F)ccc1-c1ccc(/C=C2\SC(=O)NC2=O)o1` displayed an inhibition in series [4] of 11%.
For `O=C1NC(=O)/C(=C/c2ccc(-c3cccc(O)c3)o2)S1`, the figures for the IC50 in series [1] and in [2] were 0.29 µM and 1.8 µM, respectively.
In series [4], `COc1ccccc1-c1ccc(/C=C2\SC(=O)NC2=O)o1` returned an inhibition of 44%.
As to `O=C1NC(=O)/C(=C/c2ccc(-c3cc(F)ccc3O)o2)S1`, the half-maximal inhibitory concentration (IC50) in the series on RAW264.7 is 1.71 µM; in series [1] it was 0.037 µM; in [2], 0.455 µM. Also, the pKa in series [3] was found to be 9.1.
For the molecule `O=C1NC(=S)S/C1=C\c1ccc(-c2ccc([N+](=O)[O-])cc2Br)o1`, the IC50 in series [1] came out at 3.6 µM.
For the molecule `O=C1NC(=O)/C(=C/c2ccc(-c3cc(F)cc(F)c3O)s2)S1`, the IC50 with RAW264.7 came out at 1.39 µM; in [1] it was 0.029 µM; in series [2], 0.34 µM.
Take `O=C1NC(=S)S/C1=C\c1ccc(-c2cccc(C(=O)O)c2)o1`: the figures for the IC50 in series [1] and in series [2] were 0.92 µM and > 20 µM, respectively.
Consider `O=C1NC(=S)S/C1=C\c1ccc(-c2cc([N+](=O)[O-])ccc2O)o1`, for which the IC50 came out at 0.2 µM in series [1] and 0.6 µM in [2].
In turn, `O=C(O)Cc1cccc(-c2ccc(/C=C3\SC(=O)NC3=O)o2)c1` came in with an inhibition in series [4] of 15%.
The molecule `O=C1NC(=O)/C(=C/c2ccc(-c3ccc([N+](=O)[O-])o3)o2)S1` came in with an IC50 in series [1] of 20 µM.
`Cc1ccc(O)c(-c2ccc(/C=C3\SC(=O)NC3=O)o2)c1`: the results for the concentration for half-maximal inhibition (IC50) (in the series on RAW264.7; in series [1]; in series [2]) were 1.06 µM, 0.039 µM and 0.5 µM, respectively. This molecule also yielded a pKa in series [3] of 9.7.
Consider `O=c1cc(N2CCOCC2)oc2c(-c3ccccc3)cccc12` [LY-294002], for which the concentration for half-maximal inhibition (IC50) is 1.65 µM in the series on THP-1 [5]; 1.33 µM in series [6]; 10 µM with RAW264.7; 1.01 µM with THP-1 [7]; 37 µM with THP-1 [8]. Also, the outcome in the series with Mast cell was Active.
On to `O=C1NC(=O)/C(=C/c2ccc(-c3cccc([N+](=O)[O-])c3O)o2)S1`, for which the concentration for half-maximal inhibition (IC50) in series [1] was determined as 0.08 µM; in series [2], 1.25 µM.
With `O=C1NC(=O)/C(=C/c2ccc(-c3cccc([N+](=O)[O-])c3)o2)S1`, in series [4], the inhibition came out at 24%.
Take `CC(=O)Nc1ccccc1-c1ccc(/C=C2\SC(=O)NC2=O)o1`: the inhibition in series [4] came to 24%.
For the molecule `O=C1NC(=O)/C(=C/c2ccc(-c3ccccc3F)o2)S1`, half-maximal inhibition in [1] (IC50) was put at 1.2 µM.
Same read-out and setting: then `O=C1NC(=O)/C(=C/c2ccc(-c3ccccc3)o2)S1`, with 20 µM.
As for `COC(=O)c1ccc(-c2ccc(/C=C3\SC(=O)NC3=O)o2)c(O)c1`, the IC50 with RAW264.7 is 0.72 µM; in series [1], 0.029 µM; in [2] it was 0.21 µM. In [3], this molecule yielded a pKa of 8.7.
In the same order, the values of `O=C1NC(=O)/C(=C/c2ccc(-c3ccc(O)cc3O)o2)S1` are 3.49 µM, 0.02 µM, 0.19 µM and 8.7.
On to `O=C1NC(=O)/C(=C/c2ccc(-c3ccccc3C(=O)O)o2)S1`, for which the inhibition in [4] turned out to be 4%.
Take `O=C1NC(=O)/C(=C/c2ccc(-c3cc(C(=O)O)ccc3O)o2)S1`: the IC50 came to 0.53 µM in series [1] and 1.35 µM in series [2]. This molecule gave a pKa in series [3] of 8.6.
`O=C1NC(=O)/C(=C/c2ccc(-c3ccccc3O)o2)S1`: the IC50 in series [9] is 20 µM; in series [6] it was > 5 µM; in the series with RAW264.7, 0.81 µM; in [1] it was 0.03 µM; in series [2], 0.33 µM. Further, in series [3], the pKa turned out to be 9.5.
`N#Cc1ccc(O)c(-c2ccc(/C=C3\SC(=O)NC3=O)o2)c1`: the 50% inhibitory concentration (IC50) was 0.04 µM in series [1] and 0.22 µM in series [2]. Further, in series [3], the pKa came out at 7.3.

In general, IC50 refers to the midpoint of a concentration-inhibition curve. Low readings indicate inhibition by little substance, high ones a need for much substance. In general, pKa refers to the negative logarithm of the acid dissociation constant. Higher therefore signals a weaker acid or stronger base. The inhibition is the percentage by which the read-out fell short of the control. High values mean strong suppression, low ones little suppression.

Values taken from ChEMBL document CHEMBL1138050, “Furan-2-ylmethylene thiazolidinediones as novel, potent, and selective inhibitors of phosphoinositide 3-kinase gamma” (J Med Chem, 2006).
